Compounds with a hit are over-represented: about 3.8% of the library has one in this group of screens.
KCNQ1 act = human KCNQ1 channel potentiation or activation; B-score at 10 µM; actives 0.35% (n = 310,000); P51787; CHO-K1 KCNQ1, thallium flux FluxOR fluorescence; hits give high values; AID 2648;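 active means fluorescence ratio B-score, a plate-corrected score, at least three library SD, with initial intensity B-score within 5 SD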
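assay system = CHO-K1 cells stably expressing KCNQ1 | medium = assay buffer, equal DMSO in all wells | timing = 37 °C overnight plating, 90-min dark dye load, 20-min compound pretreatment | measured by = kinetic FluxOR thallium fluorescence, 10-s 1-Hz baseline, 110-s post-stimulus read | measure = fluorescence change relative to baseline, converted to B score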
KCNK3 inh = human KCNK3 channel inhibition, primary screen; CHO-KCNK3 thallium flux, FluxOR fluorescence; hits give low values; actives 0.84% (n = 340,000); B-score at 10 µM; O14649; AID 602410;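 active means B-score under library mean minus 4 SD, starting fluorescence ratio at most library mean plus 5 SD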;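 further: more negative B-score means stronger inhibition of thallium flux through KCNK3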
Kir21 block = blocks the mouse Kir2.1 inward-rectifier potassium channel. HEK293-Kir2.1, FluxOR thallium flux fluorescence; hits give low values. B-score at 10 µM. actives 0.85% (n = 310,000). AID 1672;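 active means fluorescence ratio B-score at or below minus 3 SD of library scores, with starting-brightness B-score within 2 SD, cut at about -4.2 in these data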;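 further: channel flux triggered by added potassium and thallium sulfate stimulus; B-score of peak minus minimum fluorescence over baseline after thallium stimulus; more negative B-score means stronger Kir2.1 block with less thallium influx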
Target sequence (P35561 whole entry, looked up): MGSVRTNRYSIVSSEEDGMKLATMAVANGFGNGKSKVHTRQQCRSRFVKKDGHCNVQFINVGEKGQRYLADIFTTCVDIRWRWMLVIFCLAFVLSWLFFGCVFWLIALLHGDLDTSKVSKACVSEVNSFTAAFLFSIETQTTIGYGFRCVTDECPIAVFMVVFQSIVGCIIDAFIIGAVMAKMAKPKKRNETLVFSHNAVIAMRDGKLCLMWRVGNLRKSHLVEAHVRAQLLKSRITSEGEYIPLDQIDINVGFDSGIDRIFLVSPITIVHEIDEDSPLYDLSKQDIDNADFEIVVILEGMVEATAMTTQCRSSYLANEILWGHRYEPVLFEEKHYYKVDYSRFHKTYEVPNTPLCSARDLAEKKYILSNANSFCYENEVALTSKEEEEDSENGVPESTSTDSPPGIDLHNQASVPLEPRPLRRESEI
hERG rescue = compounds protecting human hERG from proarrhythmic drug block; Q12809; CHO-hERG, FluxOR thallium flux, dofetilide IC70 present; activation (rescue from dofetilide block), less the hit threshold, % at 10 µM; actives 0.51% (n = 310,000); AID 1511;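 active means activation above the mean of controls blocked by dofetilide plus 5 SD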;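 further: thallium influx through hERG after potassium depolarization seen as dye fluorescence rise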
KCNK9 block = human KCNK9 channel inhibition; actives 1.2% (n = 310,000); B-score at 10 µM; HEK293 KCNK9, FluxOR thallium flux fluorescence; hits give low values;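 active means ratio B-score over 3 SD below the library mean, with starting fluorescence within 5 SD of its mean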;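 further: negative B-score means less thallium flux so channel inhibition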
KCNQ1 block = human KCNQ1 channel inhibition | CHO-K1 KCNQ1, FluxOR thallium flux fluorescence; hits give high values | actives 1.3% (n = 310,000) | B-score at 10 µM | AID 2642 | P51787;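 active means compounds whose thallium flux B-score, printed positive for inhibition, exceeds three library SD while starting fluorescence stays within three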;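 further: channel opened by potassium depolarization with thallium stimulus after 20 min compound exposure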
* marks the source's active call; other numbers are inactive results; i = inactive; · = not tested or not shown.

SMILES	KCNQ1 act	KCNK3 inh	Kir21 block	hERG rescue	KCNK9 block	KCNQ1 block
O=C(N/N=C/c1cccc(Oc2ccccc2)c1)c1cc[n+]([O-])cc1	i	i	2.4	-12	i	i
Cc1cc(NC(=O)CSCC(=O)Nc2nc3ccccc3[nH]2)no1	i	i	-1.2	-3	i	i
COc1ccc(C)cc1NC(=O)c1cccc(-c2ccc(OC(C)=O)cc2)c1	i	i	-0.85	-6	-8.1*	i
CC(C)(O)CC[C@H](OC(=O)c1ccccc1)[C@](C)(O)[C@H]1CC[C@@]2(O)C3=CC(=O)[C@@H]4C[C@@H](O)[C@H](O)C[C@]4(C)C3CC[C@]12C (some centres undefined)	i	i	0.15	-5	i	i
Cc1cccc(N(C)S(=O)(=O)c2cccc3nsnc23)c1	i	i	-4.3*	-5	i	i
CC(CC(=O)Nc1ncc([N+](=O)[O-])s1)c1ccccc1 (centres undefined)	i	i	-0.02	-6	i	11*
O=C(Nc1cccc(N=Cc2cc(Br)cc(Br)c2O)c1)c1ccco1	i	i	-0.82	-3	i	i
CCc1nc(SCC(=O)Nc2ccc(F)cc2F)c2c(=O)n(C)c(=O)n(C)c2n1	i	i	-0.96	-5	i	i
O=C(Nc1nccs1)c1cc(-c2ccco2)nc2ccccc12	i	i	1.7	-21	i	i
COc1ccc(CC(=O)OCC(=O)NC2CCCC(C)C2C)cc1 (centres undefined)	·	i	·	·	·	·
Cc1nc(SCC(=O)NCCc2ccc(Cl)cc2)nc(C)c1C	i	i	-5*	3	i	i
O=c1c2ccccc2nnn1Cc1ccc(F)cc1	i	i	2.2	-9	i	i
CCCCCCn1c(-c2cccs2)n[nH]c1=S	i	i	-1.3	7.9*	i	i
CC1CN(S(=O)(=O)c2ccc(C(=O)N(C)C3CCCCC3)cc2)CC(C)O1 (centres undefined)	·	i	·	·	·	·
CCN(Cc1ccccc1)c1ccc(/C=N/N=C(N)N)cc1	i	i	-14*	-41	i	i
O=C(CSc1nnc(-c2ccncc2)n1Cc1ccco1)Nc1ccccc1Cl	i	i	-2.7	-15	i	i
CCn1c2ccccc2c2cc(/C=N/NC(=O)c3ccccc3)ccc21	i	i	-0.28	6.4*	i	i
Cc1c(C(=O)N2CCC(C)CC2)oc2ccc3c(c12)C(O)CC1(CCCCC1)O3 (centres undefined)	i	i	1.5	-8	i	i
CC(C)C(NC(=O)OCc1ccccc1)C(=O)NC1CCCCC1 (centres undefined)	i	i	-0.4	-6	i	i
CCCn1nc(C(=O)Nc2cccc(S(=O)(=O)N(C)c3ccccc3)c2)c2ccccc2c1=O	·	-9.2*	·	·	·	·
CN(c1ccccc1)S(=O)(=O)c1cccc(NC(=O)c2ccc(Cl)c([N+](=O)[O-])c2)c1	·	-11*	·	·	·	·
COc1ccc(Br)cc1/C=C/C(=O)NC(=S)Nc1ccc(CN2CCOCC2)cc1	i	i	-0.02	-19	i	8*
CCCCn1c(-c2csc(C(C)C)c2)n[nH]c1=S	i	i	-1.9	5.0*	i	i
Cc1ccccc1OC(=O)n1c(=S)oc2cc(Cl)ccc21	10*	i	2.4	-1	i	i
Cc1ccc(C(=O)N/N=C/c2cccc(OC(=O)/C=C/c3ccco3)c2)cn1	i	i	2.3	-11	i	i
O=C(NCCc1ccccc1)C(NS(=O)(=O)c1cccc2nsnc12)c1ccccc1 (centres undefined)	i	i	2.6	-9	i	i
O=S(=O)(c1ccc(-c2nc3ccccc3s2)cc1)N1CCCC1	i	i	-0.98	0	i	i
CC(C)N1C(=S)SC(C)(C)C1n1oc(=O)n(-c2cccc(Cl)c2)c1=O (centres undefined)	i	i	0.54	-2	i	i
COc1ccc(OC)c(C(=O)NC2CCSc3ccccc32)c1 (centres undefined)	i	i	-0.06	-5	i	i
COc1ccc(N2C3=C(CC4=C2CCCC4=O)C(=O)CCC3)cc1	i	i	-1.2	-11	-6.6*	i

Screens from PubChem BioAssay.
